# RAM network inh = blocks the yeast RAM network. S. cerevisiae dse1pr::URA3 reporter, 5-FOA growth OD615, 2 d; analog-sensitive cbk1-as2 kinase mutant strain. inhibition, % at 50 µM. hit rate 1.8% among 190,000;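 active means inhibition above a set limit, 3 SD over mean compound inhibition, cut at about 8.4% in these data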;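 further: 0% = DMSO-only wells with no growth and 100% = 10 µM 1-NA-PP1 full growth; inhibition rescues growth on 5-FOA so higher OD means more RAM inhibition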
# L major viab = inhibitors of Leishmania major promastigote growth; Leishmania major promastigotes, resazurin fluorescence viability; inhibition, % at 10 µM; hit rate 9% among 200,000; in the data active means inhibition above about 50%;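 further: promastigotes grown with compound for 44 hours at 28 °C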
# ABCG2 inh = human ABCG2 inhibition, ABCB1 as counter-screen; Q9UNQ0; IgMXP3 cells, JC-1 efflux, flow cytometry; inhibition, % at 6.6 µM; hit rate 0.1% among 190,000;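 active means inhibition above 80%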;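 further: 0% = DMSO and 100% = nicardipine control wells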
#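 Measure – % inhibition of efflux relative to nicardipine and DMSO · Test system – ABCG2 IgMXP3 and barcoded ABCB1 CCRF-Adr cell mix · Control set – nicardipine as high control, DMSO as low control · Compound – one concentration, 6.6 µM final · Signal – flow cytometry of retained JC-1 fluorescence · Timing – 10 min exposure at 25 °C with rotation, no wash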
# WT yeast gro inh = growth inhibition of WT yeast, mitochondrial fusion screen | hit rate 2.1% among 190,000 | inhibition, % at 10 µM | AID 1362 | mitochondrial fusion phenotypic screen, WT strain; in the data active means inhibition above about 58%; tested in S. cerevisiae
# ABCB1 inh = inhibitors of human ABCB1 transporter, ABCG2 counter-screen | CCRF-Adr cells, JC-1 efflux, flow cytometry | inhibition, % at 6.6 µM | hit rate 0.067% among 190,000 | AID 1326; in the data active means inhibition above about 40%;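 further: 0% = vehicle and 100% = reference inhibitor; higher value means more JC-1 retained so stronger ABCB1 efflux block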
# Target sequence (P08183 whole entry, looked up): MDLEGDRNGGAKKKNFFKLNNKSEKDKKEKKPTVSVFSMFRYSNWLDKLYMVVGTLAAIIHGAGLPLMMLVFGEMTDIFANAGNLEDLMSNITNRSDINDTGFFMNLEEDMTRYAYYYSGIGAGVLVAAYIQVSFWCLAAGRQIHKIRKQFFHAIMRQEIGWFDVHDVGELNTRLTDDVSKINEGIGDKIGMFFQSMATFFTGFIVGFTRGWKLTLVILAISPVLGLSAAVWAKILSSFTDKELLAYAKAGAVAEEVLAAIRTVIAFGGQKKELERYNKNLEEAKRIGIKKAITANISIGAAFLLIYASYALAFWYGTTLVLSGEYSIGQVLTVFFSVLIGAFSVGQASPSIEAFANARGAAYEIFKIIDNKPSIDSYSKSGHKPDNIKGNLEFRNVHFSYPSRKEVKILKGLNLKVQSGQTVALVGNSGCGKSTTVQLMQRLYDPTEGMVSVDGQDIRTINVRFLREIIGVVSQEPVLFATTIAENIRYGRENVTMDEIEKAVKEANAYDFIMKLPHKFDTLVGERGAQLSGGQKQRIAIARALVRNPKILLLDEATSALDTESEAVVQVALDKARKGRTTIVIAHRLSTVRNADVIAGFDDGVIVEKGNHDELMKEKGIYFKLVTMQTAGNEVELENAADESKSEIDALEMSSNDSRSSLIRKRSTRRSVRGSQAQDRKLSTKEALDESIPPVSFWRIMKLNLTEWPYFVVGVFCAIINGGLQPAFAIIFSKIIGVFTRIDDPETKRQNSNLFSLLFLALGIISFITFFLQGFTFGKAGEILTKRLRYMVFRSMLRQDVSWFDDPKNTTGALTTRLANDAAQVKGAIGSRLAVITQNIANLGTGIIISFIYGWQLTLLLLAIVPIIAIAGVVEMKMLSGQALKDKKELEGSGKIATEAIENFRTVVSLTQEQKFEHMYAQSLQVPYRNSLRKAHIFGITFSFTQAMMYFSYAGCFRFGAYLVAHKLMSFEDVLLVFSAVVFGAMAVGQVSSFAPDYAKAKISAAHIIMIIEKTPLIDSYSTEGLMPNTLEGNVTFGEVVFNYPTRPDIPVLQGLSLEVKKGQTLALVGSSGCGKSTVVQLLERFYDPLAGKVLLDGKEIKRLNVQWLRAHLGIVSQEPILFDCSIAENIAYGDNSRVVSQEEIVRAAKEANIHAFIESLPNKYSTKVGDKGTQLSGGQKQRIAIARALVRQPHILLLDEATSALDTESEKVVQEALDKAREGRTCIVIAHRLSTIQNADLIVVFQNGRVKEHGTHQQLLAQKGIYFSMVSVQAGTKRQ
# * = called active by the depositor; . = no result shown. Hits are enriched below; roughly 12% of the tested compounds scored in any of these assays.
SMILES,RAM network inh,L major viab,ABCG2 inh,WT yeast gro inh,ABCB1 inh
C=C(C)CNC(=S)NN=C1c2ccccc2-c2ccccc21,4.4,10.6,16.7,69.9*,0.4
O=C(CN1CCOc2ccccc21)NC1CCN(Cc2ccccc2)CC1,1.0,77.8*,0.2,6.4,0.5
O=[N+]([O-])c1ccc(O)c(/C=N/Nc2ccc(Cl)nn2)c1,1.2,100.0*,-4.1,5.7,-6.9
O=C(Nc1cccc(-c2nc3ccccc3[nH]2)c1)c1ccco1,3.1,35.2,2.3,-42.0,0.6
OC1CCN(C(c2ccc3ncccc3c2)c2nnnn2C2CCCCC2)CC1 (centres undefined),1.0,4.6,2.4,0.2,1.6
CC(C)CN(CC(C)C)S(=O)(=O)N1CCC(C(=O)NCc2ccc3c(c2)OCO3)CC1,5.0,17.8,5.8,6.5,1.3
Cc1[nH]c2ccccc2c1C(c1ccncc1)N1CCN(c2ccccc2F)CC1 (centres undefined),1.7,51.4*,10.4,25.3,10.4
COc1cccc(CNS(=O)(=O)/C=C/c2ccc3c(c2)OCO3)c1,0.5,-5.4,0.4,9.8,0.2
Clc1cccc(-c2cc3nc4c(c(N5CCOCC5)n3n2)CCCC4)c1,-1.1,25.3,49.5,84.6*,3.1
CCc1ccccc1NC(=S)NCCSc1ccc(Cl)cc1,10.5*,30.6,6.8,81.2*,-1.8
CCOC(=O)c1cc(NC(=O)c2ccccc2)c(=O)oc1-c1ccccc1,9.5*,-6.1,7.2,-8.9,0.6
O=C(CSc1nnc(-c2ccccc2)n1Cc1ccco1)Nc1ccc2c(c1)OCCO2,6.2,36.7,6.1,20.6,1.4
CC(c1ccon1)N(C)Cc1cn(C)nc1-c1cccc(Cl)c1 (centres undefined),0.2,2.2,2.6,-0.5,0.8
COc1ccc2c(CC(=O)Nc3cccc(S(=O)(=O)N4CCOCC4)c3)coc2c1,0.5,-2.0,6.3,-0.7,-1.0
CC1=NN(c2ccc(C(=O)OC(C)C)cc2)C(=O)/C1=C\C=C\c1ccco1,3.8,76.0*,-1.9,3.6,0.1
C/C(=N\NC(=S)NCc1ccccc1)c1ccc(C#N)cc1,4.0,4.9,-0.7,31.2,-0.4
CN(C)/C=C(\C=N\OCc1ccc(Cl)cc1Cl)C(=O)Nc1ccc(Cl)c(Cl)c1,10.9*,-2.4,-0.2,83.6*,-0.1
O=C(/C=C/c1ccc(Cl)cc1Cl)N(Cc1ccccc1)C1CCS(=O)(=O)C1 (centres undefined),4.0,84.1*,14.0,31.3,3.5
O=c1cc(-c2ccccc2)nc(SCCOc2ccccc2Cl)[nH]1,4.8,-4.0,2.4,2.6,0.3
C/C(O)=C(/C=Nc1ccccc1)C(=O)Nc1ccccc1,4.7,-2.6,4.6,4.2,0.5
CN(C)S(=O)(=O)c1cccc(NC(=O)c2cnccn2)c1,1.1,9.4,6.3,-24.1,0.9
Cc1ccc(CON=C2CCN(c3ncc(C(F)(F)F)cc3Cl)CC2)cc1,1.1,-6.5,3.4,40.6,0.4
COc1ccc(-c2ccnc3c(C(=O)O)cnn23)cc1,-1.2,-8.7,1.3,-21.6,0.1
CC1(C)CC(=O)C2=C(C1)OC(N)=C(C#N)C2c1cn(-c2ccccc2)nc1-c1ccc(F)cc1 (centres undefined),4.8,66.5*,-0.4,-1.1,1.2
Cc1cc2nc(C3CCN(C(=S)NCCCOC(C)C)CC3)[nH]c2cc1C,0.6,-2.8,3.0,1.4,0.4
SMILES,RAM network inh,L major viab,ABCG2 inh,WT yeast gro inh,ABCB1 inh
O=C(/C=C/c1cccs1)c1cc(Br)ccc1OC(=O)N1CCOCC1,1.6,71.7*,11.8,17.9,1.1
O=C(NCCCN1CCOCC1)c1ccc(Cl)cc1[N+](=O)[O-],0.2,-6.3,1.2,-14.9,0.2
Cc1c(C(=O)OC(C)CCN(C)C)oc2ccccc12 (centres undefined),2.1,85.4*,2.2,-1.5,0.5
COc1ccc(-n2nc([N+](=O)[O-])c(=NCCc3ccc(C)cc3)n2O)cc1,0.6,80.2*,9.3,1.0,1.6
O=C(NC(=S)N1CCN(c2ccc(F)cc2)CC1)C12CC3CC(CC(C3)C1)C2,2.6,80.1*,1.6,18.6,0.7
Cc1ccccc1NC(=O)c1c2c(nc3ccccc13)CCC2,-0.2,-2.9,-0.3,10.9,-0.4
Cc1ccc(-c2cc(C(F)F)n3ncc(C(=O)NN4CCCCC4)c3n2)cc1,0.0,4.2,1.8,-14.1,0.7

# Compound activity as filed in PubChem.
